Each structure is given as a SMILES string. Converted amounts (≈) assume the structure as drawn. The source made the active and inactive calls. No cut-off for these calls is given here.

One data set concerns KB. In words: Cytotoxicity against human KB cells up to 20 ug/mL. The class given is functional, cell-based.
The test system of a further data set is NCI-H187. In words: Cytotoxicity against human NCI-H-187 cells up to 20 ug/mL. The class given is functional, cell-based.
A further data set has as its system BC. Description: Cytotoxicity against human BC cells up to 20 ug/mL. The class given is functional, cell-based.
A further data set deals with Pyricularia grisea. Description: Antifungal activity against Magnaporthe grisea up to 50 ug/mL. The class given is functional, organism-based.
The subject of another data set is Candida albicans. In words: Antifungal activity against Candida albicans up to 50 ug/mL. In kind it is functional, organism-based.
The next data set has as its system Plasmodium falciparum. Description: Antiplasmodial activity against Plasmodium falciparum K1 to 20 ug/mL. The class given is functional, organism-based.
A further data set deals with Vero. In words: Cytotoxicity against African green monkey Vero cells up to 50 ug/mL. The class given is cell-based. To be noted: chlorocebus sabaeus.
Data set [1] relates to Mycobacterium tuberculosis. Description: Antitubercular activity against Mycobacterium tuberculosis H37Ra. The class given is functional. An outline of the steps:
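Whole-cell test against the H37Ra strain, with the minimum inhibitory concentration (MIC) read out in µg/mL.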

Consider `O=C(O)CCCCCCCC/C=C/C(=O)N[C@H]1C[C@@]2(O)C(=O)[C@H]([C@H](O)[C@@H]3O[C@@H]32)[C@H]1O` [ISARIOTIN B], for which the outcome in the data set on KB, in the data set with NCI-H187, with BC, in the data set on Pyricularia grisea, in the data set on Candida albicans and with Plasmodium falciparum was inactive. Further, in the data set on Vero, the Activity entry is listed as “Not Active”.

What is called MIC is the least concentration at which growth counts as inhibited. On to `CCCCCC(=O)CCC/C=C/C(=O)N[C@H]1C[C@@]2(O)C(=O)[C@H]([C@H](O)[C@@H]3O[C@@H]32)[C@H]1O` [ISARIOTIN C], for which the result with KB, in the data set with NCI-H187, in the data set with BC, with Pyricularia grisea, with Candida albicans and with Plasmodium falciparum was inactive. In addition, the lowest concentration to inhibit growth in data set [1] (MIC) was 488 µM (≈ 200 µg/mL). Moreover, the Activity entry in the data set on Vero was “Not Active”.

Consider `O=C(/C=C/CCCCCCCCCO)N[C@H]1C[C@@]2(O)C(=O)[C@H]([C@H](O)[C@@H]3O[C@@H]32)[C@H]1O` [ISARIOTIN A], for which the result in the data set on KB, with NCI-H187, in the data set on BC, with Pyricularia grisea, in the data set on Candida albicans and in the data set with Plasmodium falciparum was inactive. In data set [1], the MIC stood at 486 µM (≈ 200 µg/mL). Moreover, the Activity entry in the data set on Vero was “Not Active”.

For `CCCCCCC/C=C/C(=O)N[C@H]1C[C@@]2(O)C(=O)[C@H]([C@H](O)[C@@H]3O[C@@H]32)[C@H]1O` [ISARIOTIN D], the result in the data set on KB, with NCI-H187, with BC, in the data set on Pyricularia grisea, with Candida albicans and in the data set on Plasmodium falciparum was inactive. Further, in data set [1], the minimal inhibitory concentration (MIC) amounted to 544 µM (≈ 200 µg/mL). Moreover, the Activity result in the data set on Vero is “Not Active”.

Source of the values: ChEMBL document CHEMBL1141282, “Isariotins A-D, alkaloids from the insect pathogenic fungus Isaria tenuipes BCC 7831” (J Nat Prod, 2007).
